Source: ChEMBL document CHEMBL4257543, “Structural optimization and antibacterial evaluation of rhodomyrtosone B analogues against MRSA strains” (Medchemcomm, 2018)
Converted amounts (≈) assume the structure as drawn. The source made the active and inactive calls. The rule behind the calls is not given here.

Tests used:
Staphylococcus aureus [1] = assay: Antibacterial activity against methicillin-resistant Staphylococcus aureus JCSC 4788 by micro dilution susceptibility test; type: functional
Method in brief: (§1)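 Microbroth dilution MIC in Mueller–Hinton broth following CLSI guidelines, vancomycin as positive control; resazurin added as visible growth indicator. Assays run at least in triplicate.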

Staphylococcus aureus [2] = assay: Antibacterial activity against Staphylococcus aureus ATCC 29213 by micro dilution susceptibility test; type: functional; method in brief: as §1
Staphylococcus aureus [3] = assay: Antibacterial activity against Staphylococcus aureus CMCC 26003 by micro dilution susceptibility test; type: functional; method in brief: as §1
Staphylococcus aureus [4] = assay: Antibacterial activity against methicillin-resistant Staphylococcus aureus JCSC 2172 by micro dilution susceptibility test; type: functional; method in brief: as §1
Staphylococcus aureus [5] = assay: Antibacterial activity against methicillin-resistant Staphylococcus aureus JCSC 3063 by micro dilution susceptibility test; type: functional; method in brief: as §1
Staphylococcus aureus [6] = assay: Antibacterial activity against methicillin-resistant Staphylococcus aureus JCSC 4469 by micro dilution susceptibility test; type: functional; method in brief: as §1
Staphylococcus aureus [7] = assay: Antibacterial activity against methicillin-resistant Staphylococcus aureus JCSC 4744 by micro dilution susceptibility test; type: functional; method in brief: as §1
Staphylococcus aureus [8] = assay: Antibacterial activity against methicillin-resistant Staphylococcus aureus NCTC 10442 by micro dilution susceptibility test; type: functional; method in brief: as §1
Staphylococcus aureus [9] = assay: Antibacterial activity against methicillin-resistant Staphylococcus aureus N315 by micro dilution susceptibility test; type: functional; method in brief: as §1
Staphylococcus aureus [10] = assay: Antibacterial activity against methicillin-resistant Staphylococcus aureus 85/2082 by micro dilution susceptibility test; type: functional; method in brief: as §1
Bacillus cereus = assay: Antibacterial activity against Bacillus cereus ATCC 10876 by micro dilution susceptibility test; type: functional
Method in brief: (§2)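 Microbroth dilution MIC in Mueller–Hinton broth following CLSI guidelines, with vancomycin as positive control; assays run at least in triplicate.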

Cutibacterium acnes = assay: Antibacterial activity against Propionicibacterium acnes ATCC 6919 by micro dilution susceptibility test; type: functional
Method in brief: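 Microbroth dilution MIC in Mueller–Hinton broth following CLSI guidelines; […]; resazurin added as visible growth indicator; vancomycin positive control; at least triplicate.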

Enterococcus faecium = assay: Antibacterial activity against vancomycin-resistant Enterococcus faecium by micro dilution susceptibility test; type: functional; method in brief: as §1
Paenibacillus polymyxa = assay: Antibacterial activity against Bacillus polymyxa GIM 1.467 by micro dilution susceptibility test; type: functional; method in brief: as §2
Escherichia coli = assay: Antibacterial activity against Escherichia coli ATCC 8739 by micro dilution susceptibility test; type: functional; method in brief: as §2
Salmonella typhi = assay: Antibacterial activity against Salmonella typhi CMCC 44102 by micro dilution susceptibility test; type: functional, Salmonella enterica subsp. enterica serovar Typhi; conditions: Salmonella enterica; method in brief: as §1
Staphylococcus aureus [11] = assay: Selectivity ratio of MIC for methicillin-resistant Staphylococcus aureus JCSC 2172 to MIC for methicillin-resistant Staphylococcus aureus JCSC 4788; type: functional
Staphylococcus aureus [12] = assay: Selectivity ratio of MIC for methicillin-resistant Staphylococcus aureus JCSC 4469 to MIC for methicillin-resistant Staphylococcus aureus JCSC 4788; type: functional
Staphylococcus aureus [13] = assay: Selectivity ratio of MIC for methicillin-resistant Staphylococcus aureus NCTC 10442 to MIC for methicillin-resistant Staphylococcus aureus JCSC 4788; type: functional
[14] = Selectivity ratio of MIC for methicillin-resistant Staphylococcus aureus N315 to MIC for methicillin-resistant Staphylococcus aureus JCSC 4788; type: functional
Staphylococcus aureus [15] = assay: Selectivity ratio of MIC for methicillin-resistant Staphylococcus aureus 85/2082 to MIC for methicillin-resistant Staphylococcus aureus JCSC 4788; type: functional
[16] = Selectivity ratio of IC50 for human MCF7 cells to MIC for methicillin-resistant Staphylococcus aureus JCSC 4788; type: toxicity
Method in brief: (§3)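 Ratio of 24 h MTT cytotoxicity IC50 (compound 1.5625–100 μg mL−1, 0.5% DMSO control) to MIC against MRSA JCSC 4788 from CLSI microbroth dilution in MHB; IC50 values expressed as mean ± SD.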

[17] = Selectivity ratio of IC50 for human SF268 cells to MIC for methicillin-resistant Staphylococcus aureus JCSC 4788; type: toxicity; method in brief: as §3
Staphylococcus aureus [18] = assay: Bactericidal activity against methicillin-resistant Staphylococcus aureus JCSC 4788 assessed as reduction in colony forming units at 4 times MIC measured after 4 hrs by time kill assay relative to control; type: functional; parameters: scale not given: the % may be the effect or the level left
Method in brief: (§4)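 Time-kill per CLSI: overnight MRSA JCSC 4788 adjusted in 0.85% NaCl to 10^6–10^7 CFU mL−1 and exposed to 0.5×, 1×, 2× and 4× MIC at 35 °C, vancomycin as comparator. Viable plate counts at 0.5, 2, 4, 8 and 24 h; two independent experiments.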

Staphylococcus aureus [19] = assay: Bactericidal activity against methicillin-resistant Staphylococcus aureus JCSC 4788 assessed as reduction in bacterial growth at 0.5 to 1 times MIC measured within 8 hrs by time kill assay relative to control; type: functional; parameters: scale not given: the % may be the effect or the level left; method in brief: as §4
Staphylococcus aureus [20] = assay: Bactericidal activity against methicillin-resistant Staphylococcus aureus JCSC 4788 assessed as bacterial killing at 2 MIC measured within 2 hrs by time kill assay relative to control; type: functional; method in brief: as §4
Staphylococcus aureus [21] = assay: Bactericidal activity against methicillin-resistant Staphylococcus aureus JCSC 4788 assessed as bacterial killing at 4 MIC measured within 0.5 hrs by time kill assay relative to control; type: functional; method in brief: as §4
Staphylococcus aureus [22] = assay: Bactericidal activity against methicillin-resistant Staphylococcus aureus JCSC 4788 assessed as reduction in colony forming units at 2 times MIC measured after 2 hrs by time kill assay relative to control; type: functional; parameters: scale not given: the % may be the effect or the level left; method in brief: as §4
Staphylococcus aureus [23] = assay: Induction of membrane disruption in methicillin-resistant Staphylococcus aureus JCSC 4788 assessed as increase in fluorescence intensity at MIC measured after 3 hrs by SYTOX green dye based fluorescence assay; type: functional, organism-based
Method in brief: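 Exponential-phase MRSA JCSC 4788 washed and set to OD620 0.4 in 0.85% NaCl, exposed to serial compound concentrations for 3 h, then 3 μM SYTOX Green for 20 min. Fluorescence read at ex 504/em 523 nm with melittin as positive control and vancomycin as comparator; mean ± SD, n = 3.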

Staphylococcus aureus [24] = assay: Induction of cytoplasmic membrane disruption in methicillin-resistant Staphylococcus aureus JCSC 4788 measured after 3 hrs by SYTOX green dye based fluorescence microscopic analysis; type: functional, organism-based
Method in brief: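 MRSA JCSC 4788 suspension (OD620 0.4) treated with compound or vancomycin for 3 h, stained with 3 μM SYTOX Green, fixed on glass slides and viewed by fluorescence microscopy at 485 nm excitation.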

Staphylococcus aureus [25] = assay: Antibacterial activity against methicillin-resistant Staphylococcus aureus JCSC 4788 in Balb/c mouse skin infection model assessed as reduction in infection-induced morbidity by measuring increase in body weight at 40 ug administered as single dose via intradermal route measured daily for 11 days; type: functional, organism-based
Method in brief: (§5)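 Female BALB/c mice (18–20 g) injected intradermally in abdominal skin with 0.1 mL of MRSA JCSC 4788 (1×10^8 CFU) mixed with a single 40 μg dose in DMSO; DMSO-vehicle controls. Body weight and lesion size recorded daily for 11 days, ulcers imaged at 3 and 8 days; n = 6, mean ± SD.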

Staphylococcus aureus [26] = assay: Antibacterial activity against methicillin-resistant Staphylococcus aureus JCSC 4788 in Balb/c mouse skin infection model assessed as reduction in infection-induced morbidity by measuring decrease in wound size at 40 ug administered as single dose via intradermal route measured daily for 11 days; type: functional, organism-based; method in brief: as §5

CCCCCCCC(=O)c1c(O)cc(O)c2c1OC1=C(C(=O)C(C)(C)C(=O)C1(C)C)C2CC(C)C (configuration not stated)
MIC (Staphylococcus aureus [1]): 0.25 to 0.5 µg/mL (≈ 0.516 to 1.03 µM) | MIC (Staphylococcus aureus [2]): 0.5 µg/mL (≈ 1.03 µM) | MIC (Staphylococcus aureus [3]): 0.25 µg/mL (≈ 0.516 µM) | MIC (Staphylococcus aureus [4]): 0.25 µg/mL (≈ 0.516 µM) | MIC (Staphylococcus aureus [5]): 0.25 µg/mL (≈ 0.516 µM) | MIC (Staphylococcus aureus [6]): 0.25 µg/mL (≈ 0.516 µM) | MIC (Staphylococcus aureus [7]): 0.125 µg/mL (≈ 0.258 µM) | MIC (Staphylococcus aureus [8]): 0.5 µg/mL (≈ 1.03 µM) | MIC (Staphylococcus aureus [9]): 0.25 µg/mL (≈ 0.516 µM) | MIC (Staphylococcus aureus [10]): 0.25 µg/mL (≈ 0.516 µM) | MIC (Bacillus cereus): 0.5 µg/mL (≈ 1.03 µM) | MIC (Cutibacterium acnes): 0.25 µg/mL (≈ 0.516 µM) | MIC (Enterococcus faecium): 2 µg/mL (≈ 4.13 µM) | MIC (Paenibacillus polymyxa): > 32 µg/mL | MIC (Escherichia coli): > 32 µg/mL | MIC (Salmonella typhi): > 32 µg/mL | Selectivity ratio (Staphylococcus aureus [11]): 0.5 - 2 | Selectivity ratio (Staphylococcus aureus [12]): 0.5 - 2 | Selectivity ratio (Staphylococcus aureus [13]): 0.5 - 2 | Selectivity ratio [14]: 0.5 to 2 | Selectivity ratio (Staphylococcus aureus [15]): 0.5 - 2 | Selectivity ratio [16]: 39.9 | Selectivity ratio [17]: 40.6 | Activity (Staphylococcus aureus [18]): 99.9% | Activity (Staphylococcus aureus [19]): >90% | Activity (Staphylococcus aureus [20]): >90% | Activity (Staphylococcus aureus [21]): >90% | Activity (Staphylococcus aureus [22]): 99.9% | Activity (Staphylococcus aureus [23]): Active | Activity (Staphylococcus aureus [24]): Active | Activity (Staphylococcus aureus [25]): Active | Activity (Staphylococcus aureus [26]): Active
